Data: ChEMBL document CHEMBL1140888, “Synthesis, trypanocidal activity and docking studies of novel quinoxaline-N-acylhydrazones, designed as cruzain inhibitors candidates” (Bioorg Med Chem, 2009)

What was measured:
Trypanosoma cruzi [1] = test: Antitrypanosomal activity against Trypanosoma cruzi Tulahuen 2 at 25 uM relative to nifurtimox; format: functional; conditions: read-out: GI
Outline: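 Epimastigotes of Tulahuen 2 strain exposed to 25 µM compound, up to 1% DMSO. A600 read right after inoculation (day 0) and at day 5. %inhibition = {1 − [(Ap − A0p)/(Ac − A0c)]} × 100 against drug-free control. Means of three independent experiments; nifurtimox as reference drug.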

Trypanosoma cruzi [2] = test: Antitrypanosomal activity against Trypanosoma cruzi Tulahuen 2; format: functional, organism-based
Outline: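 Epimastigotes of T. cruzi Tulahuen 2 grown with compound, up to 1% DMSO tolerated. Growth followed as absorbance at 600 nm at day 0 and day 5. Percent inhibition taken relative to drug-free control. IC50 determined only for compounds giving >80% inhibition at 25 µM. Means of three independent experiments; nifurtimox reference.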

J774 [3] = test: Cytotoxicity against mouse J774 cells after 48 hrs by MTT assay; format: cell-based; conditions: J774, 48 h
Outline: (§1)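 J-774 macrophages seeded at 100.000 cells/well in RPMI 1640 with 20% heat-inactivated FCS, attached 48 h at 37 °C, 5% CO2. Exposed to 100, 200 or 400 µM for 48 h, washed with PBS, then MTT 0.4 mg/mL for 3 h at 37 °C. Formazan dissolved in DMSO, OD595 read. %cytotoxicity corrected for compound-in-medium blanks; triplicate wells, six growth controls.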

J774 [4] = test: Cytotoxicity against mouse J774 cells at 400 uM after 48 hrs by MTT assay; format: cell-based; conditions: j774, 48 h; outline: as §1
[5] = Selectivity index, ratio of IC50 for mouse J774 cells to IC50 for Trypanosoma cruzi Tulahuen 2; format: toxicity, cell-based; conditions: J774 cells (versus Trypanosoma cruzi Tulahuen 2), read-out: Ratio IC50

Compound | inhibition of growth at 25 µM (Trypanosoma cruzi [1]) | other results
O=C(N/N=C/c1ccccc1)c1nc2ccccc2nc1-c1ccccc1 | 3% | 
O=C(N/N=C/c1ccc(F)cc1)c1nc2ccccc2nc1-c1ccccc1 | 22% | 
O=C(N/N=C/c1ccc(Br)cc1)c1nc2ccccc2nc1-c1ccccc1 | 40% | 
O=C(N/N=C/c1ccncc1)c1nc2ccccc2nc1-c1ccccc1 | 0% | 
CN(C)c1ccc(/C=N/NC(=O)c2nc3ccccc3nc2-c2ccccc2)cc1 | 29% | 
O=C(N/N=C/c1ccc([N+](=O)[O-])cc1)c1nc2ccccc2nc1-c1ccccc1 | 19% | 
O=C(N/N=C/c1ccccc1O)c1nc2ccccc2nc1-c1ccccc1 | 96% | IC50 (Trypanosoma cruzi [2]): 15.9 µM; IC50 (J774 [3]): > 400 µM; Activity (J774 [4]): 14%; selectivity ratio [5]: > 25.2
O=C(N/N=C/c1ccc(O)cc1)c1nc2ccccc2nc1-c1ccccc1 | 27% | 
O=C(N/N=C/c1ccccn1)c1nc2ccccc2nc1-c1ccccc1 | 0% | 
Cc1nc2ccccc2nc1C(=O)N/N=C/c1ccccc1O | 81% | IC50 (Trypanosoma cruzi [2]): 20 µM; IC50 (J774 [3]): > 400 µM; Activity (J774 [4]): 12%; selectivity ratio [5]: > 20
O=C(N/N=C/c1ccc(Cl)cc1)c1nc2ccccc2nc1-c1ccccc1 | 53% | 
CC(C)c1ccc(/C=N/NC(=O)c2nc3ccccc3nc2-c2ccccc2)cc1 | 36% | 
O=C(N/N=C/c1ccccc1Cl)c1nc2ccccc2nc1-c1ccccc1 | 35% | 
O=C(N/N=C/c1cccc(Cl)c1)c1nc2ccccc2nc1-c1ccccc1 | 47% | 
O=C(N/N=C/c1ccco1)c1nc2ccccc2nc1-c1ccccc1 | 0% | 
CC(=O)N1CCN(c2ccc(OCC3COC(Cn4ccnc4)(c4ccc(Cl)cc4Cl)O3)cc2)CC1 (centres undefined) [KETOCONAZOLE] |  | IC50 (J774 [3]): < 50 µM; Activity (J774 [4]): 100%; selectivity ratio [5]: < 5
CN(C/C=C/C#CC(C)(C)C)Cc1cccc2ccccc12 [TERBINAFINE] |  | IC50 (J774 [3]): 88 µM; Activity (J774 [4]): 100%; selectivity ratio [5]: 5.1
